Screening data as filed in PubChem BioAssay.
In the library only some 4.6% were active in any assay of this set; here they are far more common.
ALR H2O2 inh – blocks human ALR sulfhydryl oxidase activity; P55789; purified ALR, DTT oxidation, H2O2 HRP-luminol luminescence; inhibition, % (concentration not given with the values); hit rate 3.8% among 290,000;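 active = mean replicate inhibition above about 79%, with every replicate also reaching it, limit read from the data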
Target sequence (P55789 whole entry, looked up): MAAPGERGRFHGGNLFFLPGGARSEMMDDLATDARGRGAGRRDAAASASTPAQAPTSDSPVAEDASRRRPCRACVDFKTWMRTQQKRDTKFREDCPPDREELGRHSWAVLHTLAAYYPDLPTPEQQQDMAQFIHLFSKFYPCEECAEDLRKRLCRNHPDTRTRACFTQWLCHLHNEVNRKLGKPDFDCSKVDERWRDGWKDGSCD
DSG3 Ab inh – inhibitors of pemphigus antibody binding to human desmoglein-3; DSG3-coupled beads, scFv-anti-DSG3-GFP binding, flow cytometry; active compounds read low; binding (percent of control), % at 10 µM; P32926; hit rate 0.48% among 310,000;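 active = binding more than 3 SD below its plate's average and above zero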;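 note: hits lower antibody fragment binding to DSG3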
NALP1 inh – blocks the NALP1 inflammasome reconstituted in yeast; S. cerevisiae NALP1/ASC/caspase-1 growth, X-gal OD620, 72 h; AID 2071; inhibition, % at 10 µM; hit rate 0.61% among 280,000; in the data active = inhibition mostly above about 24%, no sharp cut-off; inactive = mostly below about 32%
Arrestin-AP2 inh – human beta-arrestin and AP2 interaction inhibition | FITC-arrestin peptide / GST-AP2 beads, flow cytometry; AP2 beta2 appendage carries R879A mutation | inhibition, % at 10 µM | hit rate 0.31% among 340,000 | AID 504490;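 active = inhibition above a set limit, near 3 SD of compounds lacking own fluorescence, cut at about 54% in these data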;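 note: plate controls were DMSO wells for no effect and 5 µM unlabelled arrestin peptide for full effect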
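System: GST-AP2 R879A bound to glutathione beads, E. coli-expressed. Also added: 50 nM FITC-arrestin peptide. Schedule: compound with beads 12 min RT, then probe 1 h RT. Signal: bead flow cytometry, FITC channel. Read-out basis: percent response.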
NALP3 yeast inh – NALP3 inhibition in yeast | hit rate 0.39% among 330,000 | Yeast reconstituted NLRP3/ASC/caspase-1, beta-gal luminescence, 24 h | inhibition, % at 10 µM;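 active = inhibition of 50% or more; inactive = inhibition below 50%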;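 note: plate controls were induced DMSO wells for no effect and uninduced yeast grown without galactose for full effect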
PolyA inh – yeast polyadenylation inhibition; S. cerevisiae SKY197-pL101 polyadenylation reporter, beta-gal luminescence; efflux-impaired pdr1/pdr3 knockout yeast; score 100 = 6 SD above DMSO; AID 1875; hit rate 0.02% among 300,000; activity score, % at 12 µM;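 active = lowest replicate activity score at least 50, where 100 means six control SD above control mean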;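 note: yeast exposed to compound for 9 h at 30 °C; higher score means more reporter readthrough which indicates perturbed polyadenylation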
An asterisk follows results filed as active; · = no result shown.

SMILES	ALR H2O2 inh	DSG3 Ab inh	NALP1 inh	Arrestin-AP2 inh	NALP3 yeast inh	PolyA inh
C/C(=N/NS(=O)(=O)c1ccc(Br)cc1)c1ccc(C)o1	98.0*	101.5	-10.6	-3.2	16.4	17.6
Cc1oc(-c2ccccc2F)nc1CS(=O)CC(=O)NC1CCCC1 (stereo not given)	98.7*	105.9	23.0	14.2	7.0	-10.4
C=CCOc1c(CNc2ccc3[nH]c(=O)[nH]c3c2)cccc1OC	98.8*	106.2	7.2	20.2	6.7	14.4
Cc1cc(C(=O)NNC(=O)c2ccc(NC(=O)CC#N)cc2)c(C)o1	3.2	100.6	·	2.3	8.8	·
O=C1COc2ccc(C(=O)COC(=O)c3ccco3)cc2N1	-6.6	99.4	·	9.0	4.2	-13.4
O=C(c1ccc(Cl)s1)N1CCN(c2ccccc2)CC1	97.1*	112.9	14.0	1.5	8.5	-13.5
Cc1ccccc1NC(=O)CC(=O)Nc1ccccc1C	2.8	102.1	7.4	-13.7	1.1	-1.3
O=C(C1CCC(CNc2c(N3CCCCC3)c(=O)c2=O)CC1)N1CCCCC1 (stereo not given)	-5.8	107.0	-25.5	-0.5	5.1	30.6
O=C(NC(=S)N1CCCc2ccccc21)c1ccccc1	98.6*	92.5	-0.9	39.4	23.0	11.6
COc1ccccc1NCC(O)Cn1c2ccccc2c2ccccc21 (stereo not given)	87.3*	95.7	18.0	11.0	23.6	-11.9
O=C(Nc1ccon1)c1ccc(N2CCCCC2)c([N+](=O)[O-])c1	1.4	97.9	14.1	0.9	30.2	-23.4
COc1cc(C=NNC(=O)c2ccccc2-n2cccc2)ccc1O	98.9*	91.4	·	13.3	4.5	·
COc1cc(C(C)n2nnc3ccccc32)ccc1O (stereo not given)	·	101.7	·	·	·	·
CCC(=O)Nc1ccc(C(=O)n2ccc(C)n2)cc1	0.0	104.2	2.6	-2.2	1.5	0.0
CC(C)(C)OC(=O)N1CCCN(C(=O)Nc2ccccc2)CC1	-35.5	86.5*	17.1	-4.1	26.5	11.4
Cc1c(Cl)cccc1NC(=O)CSc1nc(=O)n(CCCN2CCOCC2)c2c1CCCC2	·	92.5	·	·	·	·
Cn1c(N)c(C(=O)COC(=O)c2cc(S(=O)(=O)N3CCOCC3)ccc2F)c(=O)n(C)c1=O	0.3	95.6	·	0.2	8.8	·
COc1ccc(C)cc1NC(=O)C(Sc1nnnn1C)c1ccccc1 (stereo not given)	1.5	96.6	-12.8	3.0	23.8	0.3
COc1cccc(NC(=O)c2cccc(Cl)c2)c1	·	101.8	·	-1.1	35.9	·
CCOc1ccc(-c2nnc(NC(=O)COc3ccccc3F)o2)cc1	·	95.3	·	·	·	·
C/C(=N/Nc1ccnc2cc(Cl)ccc12)c1ccc(O)cc1	93.1*	105.4	·	6.6	26.6	7.7
C[C@@H]1O[C@@H](OC[C@H]2O[C@@H](Oc3c(-c4ccc(O)c(O)c4)oc4cc(O)cc(O)c4c3=O)[C@H](O)[C@@H](O)[C@@H]2O)[C@H](O)[C@H](O)[C@H]1O	99.1*	94.8	-15.0	-3.6	24.3	15.6
COc1cc(C)c(NC(=S)Nc2cccc(Cl)c2C)cc1OC	91.1*	101.2	16.2	-2.4	-0.1	19.7
Cc1cccc(C)c1OCC(=O)N(Cc1ccc(Cl)cc1)C1CCS(=O)(=O)C1 (stereo not given)	-6.0	·	-2.4	-5.9	10.9	28.7
CCOc1ccc2c(c1)C(=O)c1cc(OCC(=O)O)ccc1-2	5.1	102.3	17.0	-17.3	-7.8	-6.8
SMILES	ALR H2O2 inh	DSG3 Ab inh	NALP1 inh	Arrestin-AP2 inh	NALP3 yeast inh	PolyA inh
O=C1CCCCCN1Cc1nnc(SCc2nc3ccccc3s2)n1-c1ccccn1	·	·	2.7	20.6	10.2	0.1
Cc1cccc(Oc2ccc(NC(=O)C3=CC=CN4CCS(=O)(=O)N=C34)cc2)c1	3.2	·	·	0.4	-15.3	·
COc1cccc(NC(=S)NNC(=O)c2ccccc2OC(F)F)c1	78.7*	104.2	7.7	7.7	17.0	16.2
CC[n+]1c(/C=C2\Sc3ccccc3N2C)ccc2cccc(C)c21	·	117.0	100.3*	-36.2	·	-100.7
CCn1c(C)nc2cc(C(=O)NNC(=S)Nc3ccccc3OC)ccc21	56.5	·	-9.0	·	5.5	-15.2
CN1[C@@H]2CC(OC(=O)[C@H](CO)c3ccccc3)C[C@H]1[C@@H]1O[C@@H]12 (stereo not given in full)	-23.4	100.4	15.9	-5.1	0.3	4.4
Cc1ccccc1N1CCN(CC(=O)Nc2ccccc2C(=O)NC2CC2)CC1	2.3	·	·	8.7	41.8	·
Cc1[nH]n(-c2ccccc2)c(=O)c1Sc1ccc(Cl)cc1	21.8	98.2	-2.9	6.7	-16.4	-16.4
O=C(N/N=C/c1ccc2c(c1)OCO2)c1cc2ccccc2o1	-0.6	102.4	-1.8	22.3	1.1	0.8
CCOCCCNC(=O)CCc1nnc2n(CCC(C)C)c(=O)c3ccccc3n12	26.1	117.0	0.8	6.3	21.0	-10.6
CC(C)Cc1cc(C(=O)Nc2cc(Cl)ccc2Cl)no1	1.5	-39.0*	32.2	-2.5	9.2	2.3
COc1cc(NS(=O)(=O)c2ccc(NC(=O)/C=C/c3cccc([N+](=O)[O-])c3)cc2)ncn1	89.1*	82.8	14.2	35.5	7.0	0.1
COc1ccccc1N1CCN(S(=O)(=O)c2c(C)[nH]c(=O)[nH]c2=O)CC1	96.6*	96.0	-0.3	1.1	12.7	1.9
Nc1cc(=O)[nH]n1C1CCN(c2ccccc2)CC1	93.7*	97.5	20.3	11.5	9.4	5.3
COc1ccc(S(=O)(=O)N2CCC(C(=O)NCC(=O)Nc3c(C)cccc3C)CC2)cc1OC	·	100.7	·	38.3	·	·
CC(C)(C)c1cc(C(=O)N/N=C/c2ccc(O)cc2)n(-c2ccccc2)n1	93.7*	82.6	12.3	44.6	-8.3	-18.9
COc1ccccc1N1CCN(CCOc2c(OC)cccc2OC)CC1	-2.0	·	27.8*	22.0	7.5	-1.4
COc1ccc(Cc2cnc(N)s2)cc1	11.4	95.9	-0.8	-49.9	24.1	19.3
COc1ccccc1OCCCCCc1c(C)n[nH]c1C	-8.0	103.5	13.8	17.7	11.2	8.8
COc1ccccc1OCC(=O)NNc1c2ccccc2nc2ccccc12	98.8*	·	33.7	6.8	8.0	-17.4
Cc1ccc2nc(-c3cccnc3)c(Nc3ccccc3C)n2c1	81.6*	100.3	4.2	5.7	-15.0	-23.6
CCOc1c(Br)cc(/C=C(\C#N)C(=O)NC2CC2)cc1OC	56.2	112.8	-3.3	-3.1	14.3	-10.8
CC1C(=O)N(Cc2cn(CC3CCCCC3)nn2)CCS(=O)(=O)N1Cc1ccc(-c2ccc(Cl)cc2)cc1 (stereo not given)	·	96.8	·	·	·	·
Cc1ccc(S(=O)(=O)/N=C(\CCl)N2CCOCC2)cc1	97.4*	99.6	24.1	24.6	·	8.2
CC1CCC2(CC1)NC(=O)N(CC(=O)Nc1cccc(S(=O)(=O)N3CCCC3)c1)C2=O (stereo not given)	-0.4	·	·	3.9	-3.1	·
Cc1c(N)cccc1Cl	·	105.1	·	17.1	·	·
COc1ccc2cc(CCNS(=O)(=O)c3ccc(NC(C)=O)cc3)c(=O)[nH]c2c1	·	101.0	6.6	1.1	11.1	-1.5
O=C(NCC(c1cccnc1)N1CCN(c2ccc(F)cc2)CC1)C1CCCCC1 (stereo not given)	98.1*	101.7	10.9	3.6	-8.1	13.3
